Source: ChEMBL document CHEMBL4011629, “New Disubstituted Quindoline Derivatives Inhibiting Burkitt's Lymphoma Cell Proliferation by Impeding c-MYC Transcription” (J Med Chem, 2017)
Active and inactive are the calls of the source. The calls are words filed in the database; no cut-off is given here.

Assays:
Mus musculus [1] = assay: Toxicity in NOD/SCID nude mouse xenografted with human Raji cells assessed as reduction in viscera weight at 1 mg/kg, ip administered once in 2 days for 2 weeks measured every day during compound dosing; type: organism-based; conditions: in vivo
Outline: (§1)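 NOD/SCID mice implanted subcutaneously in the underarm with 5 × 10^6 RAJI cells in 100 μL RPMI 1640 with 10% serum; tumours grown about 1 week, then mice randomized. Body weight recorded daily; organ weights taken at end.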

Mus musculus [2] = assay: Toxicity in NOD/SCID nude mouse xenografted with human Raji cells assessed as reduction in body weight at 1 mg/kg, ip administered once in 2 days for 2 weeks measured every day during compound dosing; type: organism-based; conditions: in vivo; outline: as §1
Raji = assay: Antitumor activity against human Raji cells xenografted in NOD/SCID nude mouse assessed as reduction in tumor weight at 1 mg/kg, ip administered once in 2 days for 2 weeks relative to control; type: functional, organism-based
Outline: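 NOD/SCID mice were implanted subcutaneously in the underarm with RAJI cells (5 × 10^6 per 100 μL of RPMI 1640 with 10% serum). Tumours reached […] after 1 week, and mice were then randomised. […] Tumour volume was recorded daily and tumour weight at the end.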

SMILES: COc1cccc2c1C(=O)c1c(O)c3c(c(O)c1C2=O)C[C@@](O)(C(=O)CO)C[C@@H]3O[C@H]1C[C@H](N)[C@H](O)[C@H](C)O1 [DOXORUBICIN]
- Activity (Mus musculus [1]): Toxic
- Activity (Mus musculus [2]): Toxic
- Activity (Raji): Active
